Results of several laboratories.
Each line is one published result; the experiments were not run side by side.
Target: Serine/threonine-protein kinase RIO3 (RIOK3, Homo sapiens, UniProt O14730)
Sequence (O14730 1-519, as in one of the studies): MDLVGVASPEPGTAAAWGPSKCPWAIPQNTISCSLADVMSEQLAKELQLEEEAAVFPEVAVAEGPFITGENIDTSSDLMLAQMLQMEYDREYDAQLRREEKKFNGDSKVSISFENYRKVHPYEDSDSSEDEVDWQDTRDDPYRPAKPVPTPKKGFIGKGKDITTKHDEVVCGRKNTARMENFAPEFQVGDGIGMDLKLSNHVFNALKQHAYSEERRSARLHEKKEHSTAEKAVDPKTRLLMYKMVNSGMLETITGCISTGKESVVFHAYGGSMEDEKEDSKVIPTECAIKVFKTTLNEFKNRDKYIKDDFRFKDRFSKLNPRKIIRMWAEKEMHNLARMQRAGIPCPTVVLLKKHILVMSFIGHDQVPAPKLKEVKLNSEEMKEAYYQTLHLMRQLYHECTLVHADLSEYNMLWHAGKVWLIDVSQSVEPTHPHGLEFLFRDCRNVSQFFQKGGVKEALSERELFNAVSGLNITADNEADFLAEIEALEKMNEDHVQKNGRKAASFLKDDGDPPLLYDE

assay	setting	remaining binding [%]	Compound
binding	1 µM	100	Cc1cnn2ncc(-c3ccnc(N(C)C)n3)c2c1
cell-free assay, competition with immobilised ligand	1 µM	91	CCS(=O)(=O)c1cc2cc(C[C@](O)(CC(C)(C)c3ccc(F)cc3C(N)=O)C(F)(F)F)[nH]c2cn1
binding	1 µM	85	F[C@@H]1CCN(c2nccc(-c3cnn4ncccc34)n2)C1
cell-free assay, competition with immobilised ligand	1 µM	100	COc1cc(-c2cn(C3CCc4ccccc4N(CC(F)(F)F)C3=O)nn2)ccc1-n1ccc(C)n1 (stereo not shown)
binding	1 µM	81	N[C@H]1CCN(c2nccc(-c3cnn4ncccc34)n2)C1
cell-free assay, competition with immobilised ligand	1 µM	100	CCCOc1ccc([C@@H]2[C@@H](C(=O)O)[C@H](c3ccc4c(c3)OCO4)CN2CC(=O)Nc2c(CC)cccc2CC)cc1
binding, competition with immobilised ligand	10 µM	80	c1cncc(-c2cccc(Nc3nccc(NC4CCCCC4)n3)c2)c1
binding, competition with immobilised ligand	1 µM	57	COc1cnc(Nc2cccc(S(N)(=O)=O)c2)nc1N1CCN(c2ccccc2)C(=O)C1
binding, competition with immobilised ligand	1 µM	0	O=C(c1ccc(Nc2ncc(Cl)c(-c3cc4ccccc4s3)n2)cc1)N1CCC(N2CCCC2)CC1
cell-free assay, competition with immobilised ligand	0.1 µM	55	CNC(=O)c1ccc(Nc2ncc(C(F)(F)F)c(NCc3nccnc3N(C)S(C)(=O)=O)n2)cc1
binding	1 µM	100	CN(C)c1nccc(-c2cnn3ncccc23)n1
cell-free assay, competition with immobilised ligand	1 µM	85	O=C(N1CCS(=O)(=O)CC1)N1C[C@H](c2ccc(OC(F)(F)F)cc2)C[C@H](c2nc(C3CC3)no2)C1
binding, competition with immobilised ligand	1 µM	75	Nc1ncc2c(n1)-c1c([nH]c3ccc(C#CC4CC4)cc13)CCCC2
binding	1 µM	93	c1cnn2ncc(-c3ccnc(N4CCC45COC5)n3)c2c1
binding, competition with immobilised ligand	1 µM	88	CNC(=O)[C@@H]1CC[C@@H](n2c(-c3ccc4cnccc4c3)nc3ccc(C(=O)NCc4cccc(C(N)=O)c4)cc32)C1
cell-free assay, competition with immobilised ligand	1 µM	100	CC(=O)N1CCC(c2ccc(C(=O)NC(=N)N)cc2C(F)(F)F)CC1
binding, competition with immobilised ligand	1 µM	0.9	O=C(c1ccc(Nc2nccc(-c3cc4ccccc4s3)n2)cc1)N1CCC(N2CCCC2)CC1
binding	1 µM	100	C[C@H]1CCN(c2nccc(-c3cnn4ncccc34)n2)C1
cell-free assay, competition with immobilised ligand	1 µM	90	CO[C@@H](C)c1c(Nc2ccc([C@@H](N(C)C(=O)C3CCS(=O)(=O)CC3)C(F)(F)F)cc2)cnc2cc(Cl)nn12
binding, competition with immobilised ligand	1 µM	84	O=C(NCC1CCOCC1)c1n[nH]cc1NC(=O)c1c(F)cccc1F
binding	1 µM	100	COc1ccnn2ncc(-c3ccnc(N(C)C)n3)c12
binding, competition with immobilised ligand	1 µM	0.3	Cc1cnc(Nc2ccc(C(=O)N3CCC(N4CCCC4)CC3)cc2)nc1-c1cc2ccccc2s1
